The record followed here is ChEMBL document CHEMBL5620421, “2,6-Disubstituted 7-(naphthalen-2-ylmethyl)-7H-purines as a new class of potent antitubercular agents inhibiting DprE1” (Eur J Med Chem, 2023).

≈ marks a conversion by molar mass, not a printed value.

For test [1], the system named is Mycobacterium tuberculosis. Put plainly: Antimycobacterial activity against isoniazid/ethambutol/rifampin/streptomycin/amikacin/gentamicin/clofazimine/ofloxacin […] MDR/XDR clinical isolate Mycobacterium tuberculosis 9449/2007 assessed as inhibition of mycobacterial growth measured after 14 to 21 days of incubation by Sulas semisynthetic medium based assay. The format is functional, organism-based. To be noted: time 14-21 day. The method in brief:
(§1)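 Clinical MDR/XDR M. tuberculosis isolates were tested by the Sula's semisynthetic medium micromethod. Compounds in DMSO at 1000 to 0.5 μmol/L, in twofold-type steps. Incubation at 37 °C, read at 14 and 21 days. MIC99 is the lowest concentration inhibiting >99% of growth. Drug resistance or susceptibility of each isolate is to amikacin, clofazimine, gentamicin, ofloxacin, streptomycin and the others listed.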

Test [2] has as its system Mycobacterium tuberculosis. Briefly: Antimycobacterial activity against isoniazid/ethambutol/rifampin/streptomycin/amikacin/gentamicin/clofazimine/ofloxacin […] MDR/XDR clinical isolate Mycobacterium tuberculosis 234/2005 assessed as inhibition of mycobacterial growth measured after 14 to 21 days of incubation by Sulas semisynthetic medium based assay. The format is functional, organism-based. To be noted: time 14-21 day. The method in brief:
as §1

Test [3] concerns Mycobacterium tuberculosis. Put plainly: Antimycobacterial activity against isoniazid/ethambutol/rifampin/streptomycin/amikacin/gentamicin/clofazimine/ofloxacin […] MDR/XDR clinical isolate Mycobacterium tuberculosis 8666/2010 assessed as inhibition of mycobacterial growth measured after 14 to 21 days of incubation by Sulas semisynthetic medium based assay. The format is functional, organism-based. To be noted: time 14-21 day. In a few lines:
as §1

Test [4] concerns Mycobacterium tuberculosis. Put plainly: Antimycobacterial activity against isoniazid/ethambutol/rifampin/streptomycin/amikacin/gentamicin/clofazimine/ofloxacin […] MDR/XDR clinical isolate Mycobacterium tuberculosis PRAHA 1 assessed as inhibition of mycobacterial growth measured after 14 to 21 days of incubation by Sulas semisynthetic medium based assay. The format is functional, organism-based. The following applies: time 14-21 day. The method in brief: as §1

Test [5] deals with Mycobacterium tuberculosis. Briefly: Antimycobacterial activity against isoniazid/ethambutol/rifampin/streptomycin/amikacin/gentamicin/clofazimine/ofloxacin […] MDR/XDR clinical isolate Mycobacterium tuberculosis PRAHA 4 assessed as inhibition of mycobacterial growth measured after 14 to 21 days of incubation by Sulas semisynthetic medium based assay. The class given is functional, organism-based. To be noted: time 14-21 day. In a few lines: as §1

Test [6] has as its system Mycobacterium tuberculosis. Put plainly: Antimycobacterial activity against isoniazid/ethambutol/rifampin/streptomycin/amikacin/gentamicin/clofazimine/ofloxacin […] MDR/XDR clinical isolate Mycobacterium tuberculosis 7357/1998 assessed as inhibition of mycobacterial growth measured after 14 to 21 days of incubation by Sulas semisynthetic medium based assay. The format is functional, organism-based. To be noted: time 14-21 day. The method in brief:
as §1

The subject of test [7] is Mycobacterium tuberculosis. Put plainly: Antibacterial activity against Mycobacterium tuberculosis H37Rv (ATCC 27294) assessed as inhibition of bacterial growth incubated for 14 days. The format is functional. To be noted: 336 h, time 14 day. In a few lines:
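Micromethod MIC in Sula's semisynthetic medium. MIC is the lowest concentration inhibiting >99% of the mycobacterial population. Isoniazid was the standard drug.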

GENTAMICIN: the MIC99 in test [1] came out at 1 µM; in test [2], 0.25 µM; in test [3], 2 µM; in test [4], 1 µM; in test [5], 0.5 µM; in test [6] it was 1 µM.
In the case of `COc1ncnc(Cn2cc(C(=O)NCCO)c3ncc(C)cc32)c1C` [TBA-7371], the MIC in test [7] worked out at 0.64 µg/mL (≈ 1.8 µM).

One may read the MIC99 as the lowest concentration that inhibits either 99% of growth or 99% of the strains tested, depending on the study. Broadly, the MIC is the smallest concentration in the dilution series that meets the test's criterion for growth inhibition.
